Data: ChEMBL document CHEMBL1141901, “1-Aryl-4,6-diamino-1,2-dihydrotriazine as antimalarial agent: a new synthetic route” (Bioorg Med Chem Lett, 2005)

How the values were obtained:
[1] = Inhibitory concentration against Plasmodium falciparum
[2] = Inhibitory concentration against cycloguanil sensitive Plasmodium falciparum FJB-D9; assay type: functional
Summary of the method: (§1)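 P. falciparum field isolates (collected from patients, 1990) grown in RPMI 1640 lacking p-aminobenzoic acid and folic acid, with 25 mM HEPES, bicarbonate and 10% human AB+ serum. Compounds tested over 0.0005–100 range, 30 h at 37 °C in candle jar. Schizonts (≥8 nuclei) per 200 asexual parasites counted microscopically in duplicate wells. Inhibition as (1 − Nt/Nc)×100. IC50/IC90 taken from these values.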

Plasmodium falciparum [3] = assay: Inhibitory concentration sensitive Plasmodium falciparum FJB-D9; assay type: functional
Summary of the method: as §1

Plasmodium falciparum [4] = assay: Inhibitory concentration against Plasmodium falciparum

| IC50 [1] | IC50 [2] | IC90 (Plasmodium falciparum [3]) | IC90 (Plasmodium falciparum [4]) | SMILES |
| --- | --- | --- | --- | --- |
| 81.9 µM | 87.6 µM | – | – | NC1=NC(c2ccccc2)N(c2ccc(F)c(Cl)c2)C(N)=N1 (stereo unspecified) |
| 0.005 µM | 0.0016 µM | 0.006 µM | 0.028 µM | CCc1nc(N)nc(N)c1-c1ccc(Cl)cc1 [PYRIMETHAMINE] |
| 501 µM | 584 µM | – | – | Cc1ccc(N2CN=C(N)N=C2N)cc1 |
| 52.9 µM | 81 µM | – | – | NC1=NC(c2ccccc2)N(c2ccccn2)C(N)=N1 (stereo unspecified) |
| 629 µM | 618 µM | – | – | NC1=NCN(c2ccccn2)C(N)=N1 |
| 14.7 µM | 17.3 µM | 47.6 µM | 49.5 µM | NC1=NCN(c2ccc(F)c(Cl)c2)C(N)=N1 |
